Test results as given in ChEMBL document CHEMBL1122643, “Alpha-adrenoreceptor reagents. 2. Effects of modification of the 1,4-benzodioxan ring system on alpha-adrenoreceptor activity” (J Med Chem, 1984).
Calls of active or inactive are those of the source. The rule behind the calls is not given here.

What was measured:
[1] = molecular target: T1, Alpha-2 adrenergic receptor (Mus musculus) (UniProt P30545+Q01338+Q01337); assay: Ability to antagonize the inhibitory effect of clonidine on the mouse vas deferens is the presynaptic alpha-2 adrenergic receptor antagonist potency relative to idazoxan = 1.; format: functional, tissue-based
Outline: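 Male adult mouse vasa deferentia (MFI >30 g), 0.5 g initial tension, Mg-free Krebs, 30 °C, 95% O2/5% CO2. Field stimulation at 0.1 Hz, 3-ms pulses, 100-140 V set to give ~100-mg twitch, recorded isometrically.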

[2] = molecular target: T2, Adrenergic receptor alpha-1 (Rattus norvegicus) (UniProt P15823+P23944+P43140); assay: Agonism at Alpha-1 adrenoceptor determined in rat anococcygeus preparation; Inactive.; format: functional
Outline: (§1)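 Isolated tissue agonist test, potency compared directly with the standard in the same experiment. Standard dose-response curves were run before and after the test compound's curve. Rat anococcygeus (male Sprague-Dawley, 200-250 g; Krebs, 30 °C, 95% O2/5% CO2) was compared with phenylephrine. Field-stimulated mouse vas deferens (0.1 Hz, Mg-free Krebs, 30 °C) was compared with clonidine.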

[3] = molecular target: T1, Alpha-2 adrenergic receptor (Mus musculus); assay: Presynaptic alpha-2 adrenergic receptor from mouse vas deferens agonistic activity relative to clonidine = 1.; format: functional, tissue-based; outline: as §1
[4] = molecular target: T2, Adrenergic receptor alpha-1 (Rattus norvegicus); assay: In vitro inhibition of the contractile effect of phenylephrine on the isolated rat anococcygeus; potency relative to idazoxan.; format: functional
[5] = Selectivity between pre- and post-synaptic sites of action.; format: functional
[6] = molecular target: T2, Adrenergic receptor alpha-1 (Rattus norvegicus); assay: Agonism in vitro at Alpha-1 adrenoceptor determined in rat anococcygeus preparation.; format: functional; outline: as §1
[7] = molecular target: T2, Adrenergic receptor alpha-1 (Rattus norvegicus); assay: In vitro inhibition of the contractile effect of phenylephrine on the isolated rat anococcygeus; potency relative to idazoxan; Inactive.; format: functional
[8] = molecular target: T1, Alpha-2 adrenergic receptor (Mus musculus); assay: Presynaptic alpha-2 adrenergic receptor agonistic activity in mouse vas deferens relative to clonidine; format: functional, tissue-based; outline: as §1

T1 sequence (P30545 whole entry, looked up): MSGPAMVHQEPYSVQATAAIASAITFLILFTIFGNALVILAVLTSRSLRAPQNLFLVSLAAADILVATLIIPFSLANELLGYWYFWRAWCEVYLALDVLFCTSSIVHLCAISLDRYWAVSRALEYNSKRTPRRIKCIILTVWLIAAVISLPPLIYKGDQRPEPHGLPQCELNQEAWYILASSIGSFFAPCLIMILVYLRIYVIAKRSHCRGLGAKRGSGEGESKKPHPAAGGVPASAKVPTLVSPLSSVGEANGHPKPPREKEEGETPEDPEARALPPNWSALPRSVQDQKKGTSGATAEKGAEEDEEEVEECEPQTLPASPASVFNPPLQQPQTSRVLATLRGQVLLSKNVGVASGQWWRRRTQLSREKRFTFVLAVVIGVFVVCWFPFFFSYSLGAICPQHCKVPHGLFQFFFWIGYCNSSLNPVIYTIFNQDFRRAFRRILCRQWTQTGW
T1 sequence (Q01337 whole entry, looked up): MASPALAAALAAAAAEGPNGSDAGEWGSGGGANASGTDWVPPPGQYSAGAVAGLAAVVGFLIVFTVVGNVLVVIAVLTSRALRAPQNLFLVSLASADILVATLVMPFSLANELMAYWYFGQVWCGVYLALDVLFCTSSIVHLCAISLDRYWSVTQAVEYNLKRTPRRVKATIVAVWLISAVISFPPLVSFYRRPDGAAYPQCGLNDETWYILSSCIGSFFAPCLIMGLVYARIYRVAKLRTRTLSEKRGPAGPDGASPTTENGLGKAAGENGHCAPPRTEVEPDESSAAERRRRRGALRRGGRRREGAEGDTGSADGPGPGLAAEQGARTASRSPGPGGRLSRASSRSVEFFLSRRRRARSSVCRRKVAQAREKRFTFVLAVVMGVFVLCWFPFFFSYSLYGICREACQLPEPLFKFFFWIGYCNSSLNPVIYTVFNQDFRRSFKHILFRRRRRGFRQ
T1 sequence (Q01338 whole entry, looked up): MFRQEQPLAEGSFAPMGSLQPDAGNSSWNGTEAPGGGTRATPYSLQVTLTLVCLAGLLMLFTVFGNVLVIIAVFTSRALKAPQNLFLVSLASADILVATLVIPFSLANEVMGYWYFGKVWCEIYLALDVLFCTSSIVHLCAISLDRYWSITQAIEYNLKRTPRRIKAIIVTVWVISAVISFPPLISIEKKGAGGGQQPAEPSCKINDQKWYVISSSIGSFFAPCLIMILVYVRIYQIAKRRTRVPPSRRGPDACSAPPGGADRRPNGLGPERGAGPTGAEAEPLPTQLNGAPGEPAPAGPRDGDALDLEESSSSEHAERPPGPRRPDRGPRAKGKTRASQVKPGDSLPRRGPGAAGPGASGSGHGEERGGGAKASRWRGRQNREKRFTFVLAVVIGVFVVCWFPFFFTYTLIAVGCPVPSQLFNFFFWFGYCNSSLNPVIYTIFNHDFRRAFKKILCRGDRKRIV

SMILES	Antagonist potency [1]	Agonist potency [2]	Agonist potency [3]	Antagonist potency [4]	Ratio [5]	Agonist potency [6]	Antagonist potency [7]	Agonist potency [8]
Fc1ccc2c(c1)CC(C1=NCCN1)O2 (centres undefined)	1.07	inactive	inactive	5.6	0.2			
c1ccc(CCC2(C3=NCCN3)Cc3ccccc3O2)cc1 (centres undefined)	0.07	inactive	inactive	0.07	1			
Cc1cc(C)c2c(c1)CC(C1=NCCN1)O2 (centres undefined)	0.3		inactive			0.03	inactive	
c1ccc2sc(C3=NCCN3)cc2c1	0.001	inactive	inactive	0.05	0.02			
Brc1ccc2c(c1)CC(C1=NCCN1)O2 (centres undefined)	0.2					0.026	inactive	< 0.001
c1ccc2c(c1)CCC(C1=NCCN1)O2 (centres undefined)	0.01	inactive	inactive	1	0.01			
c1ccc2c(c1)OC(C1=NCCN1)O2	0.001		inactive			0.005	inactive	
c1ccc2c(c1)OCCC(C1=NCCN1)O2 (centres undefined)	0.04		inactive			< 0.0005	inactive	
CC1c2ccccc2OC1C1=NCCN1 (centres undefined)	0.03	inactive	inactive	0.1	0.3			
Cc1cc2c(cc1C)OC(C1=NCCN1)C2 (centres undefined)	0.7	inactive	inactive	0.9	0.8			
Oc1ccc2c(c1)CC(C1=NCCN1)O2 (centres undefined)	0.02					0.25	inactive	0.02
Cc1ccc2c(c1)OC(C1=NCCN1)C2 (centres undefined)	0.46	inactive	inactive	2.25	0.2			
COc1cccc2c1OC(C1=NCCN1)C2 (centres undefined)	0.07		inactive			0.3	inactive	
Oc1cccc2c1OC(C1=NCCN1)C2 (centres undefined)	0.04		inactive			0.24	inactive	
COc1ccc2c(c1)OC(C1=NCCN1)C2 (centres undefined)	0.07	inactive	inactive	0.35	0.2			
CC1(C2=NCCN2)Oc2ccccc2O1	0.001		inactive	0.01	0.1	0.05		
Clc1cccc2c1CC(C1=NCCN1)O2 (centres undefined)	2		inactive			1	inactive	
c1ccc2c(c1)CC(C1=NCCN1)S2 (centres undefined)	0.1	inactive		0.69	0.14			0.001
c1ccc2oc(C3=NCCN3)cc2c1	0.01					< 0.001		< 0.0003
Cc1ccc2c(c1)CC(C1=NCCN1)O2 (centres undefined)	1	inactive	inactive	2.25	0.44			
CC(=O)c1ccc2c(c1)CC(C1=NCCN1)O2 (centres undefined)	0.003		inactive			0.02	inactive	
c1ccc2c(c1)CC(C1=NCCN1)CO2 (centres undefined)	0.01	inactive	inactive	1	0.01			
